Data taken from ChEMBL document CHEMBL1777686, “Discovery of DA-1229: a potent, long acting dipeptidyl peptidase-4 inhibitor for the treatment of type 2 diabetes” (Bioorg Med Chem Lett, 2011).
One block for each molecule: values may come before it.

Tests used:
Cytochrome P450 2D6 = Cytochrome P450 2D6 (Homo sapiens, UniProt P10635); test: Inhibition of CYP2D6; assay type: ADME
Cytochrome P450 2C9 = Cytochrome P450 2C9 (Homo sapiens, UniProt P11712); test: Inhibition of CYP2C9; assay type: ADME
Cytochrome P450 1A2 = target: T1, Cytochrome P450 1A2 (Homo sapiens, UniProt P05177); test: Inhibition of CYP1A2; assay type: ADME
T1 sequence (P05177 whole entry): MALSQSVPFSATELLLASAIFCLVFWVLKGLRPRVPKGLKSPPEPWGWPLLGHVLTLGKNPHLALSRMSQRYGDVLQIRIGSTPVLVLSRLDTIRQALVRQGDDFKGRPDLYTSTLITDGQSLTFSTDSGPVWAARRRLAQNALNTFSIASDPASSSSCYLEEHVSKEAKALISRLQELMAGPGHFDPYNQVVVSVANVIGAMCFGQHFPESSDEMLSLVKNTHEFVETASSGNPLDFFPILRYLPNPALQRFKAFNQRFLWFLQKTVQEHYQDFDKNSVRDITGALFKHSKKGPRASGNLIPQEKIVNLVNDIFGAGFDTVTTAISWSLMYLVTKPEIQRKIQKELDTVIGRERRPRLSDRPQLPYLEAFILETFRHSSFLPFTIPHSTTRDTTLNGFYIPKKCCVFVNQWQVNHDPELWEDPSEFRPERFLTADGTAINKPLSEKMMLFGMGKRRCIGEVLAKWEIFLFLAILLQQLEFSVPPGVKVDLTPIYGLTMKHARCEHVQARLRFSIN

Cytochrome P450 3A4 = Cytochrome P450 3A4 (Homo sapiens, UniProt P08684); test: Inhibition of CYP3A4; assay type: ADME
Cytochrome P450 3A4, sequence (P08684 whole entry): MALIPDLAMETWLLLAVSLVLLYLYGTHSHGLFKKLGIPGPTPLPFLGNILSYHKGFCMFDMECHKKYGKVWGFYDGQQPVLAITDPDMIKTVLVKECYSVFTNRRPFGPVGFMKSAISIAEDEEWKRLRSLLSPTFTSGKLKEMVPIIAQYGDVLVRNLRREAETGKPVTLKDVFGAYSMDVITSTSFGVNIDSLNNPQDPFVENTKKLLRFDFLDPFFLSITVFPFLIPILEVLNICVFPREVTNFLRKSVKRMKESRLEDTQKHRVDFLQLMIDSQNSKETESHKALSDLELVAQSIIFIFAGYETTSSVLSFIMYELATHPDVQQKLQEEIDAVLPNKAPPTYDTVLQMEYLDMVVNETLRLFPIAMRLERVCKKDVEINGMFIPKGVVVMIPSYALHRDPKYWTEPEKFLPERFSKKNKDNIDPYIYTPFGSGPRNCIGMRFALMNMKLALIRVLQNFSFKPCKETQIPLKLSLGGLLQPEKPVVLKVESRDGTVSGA

Cytochrome P450 2C19 = Cytochrome P450 2C19 (Homo sapiens, UniProt P33261); test: Inhibition of CYP2C19; assay type: ADME
Cytochrome P450 2C19, sequence (P33261 whole entry): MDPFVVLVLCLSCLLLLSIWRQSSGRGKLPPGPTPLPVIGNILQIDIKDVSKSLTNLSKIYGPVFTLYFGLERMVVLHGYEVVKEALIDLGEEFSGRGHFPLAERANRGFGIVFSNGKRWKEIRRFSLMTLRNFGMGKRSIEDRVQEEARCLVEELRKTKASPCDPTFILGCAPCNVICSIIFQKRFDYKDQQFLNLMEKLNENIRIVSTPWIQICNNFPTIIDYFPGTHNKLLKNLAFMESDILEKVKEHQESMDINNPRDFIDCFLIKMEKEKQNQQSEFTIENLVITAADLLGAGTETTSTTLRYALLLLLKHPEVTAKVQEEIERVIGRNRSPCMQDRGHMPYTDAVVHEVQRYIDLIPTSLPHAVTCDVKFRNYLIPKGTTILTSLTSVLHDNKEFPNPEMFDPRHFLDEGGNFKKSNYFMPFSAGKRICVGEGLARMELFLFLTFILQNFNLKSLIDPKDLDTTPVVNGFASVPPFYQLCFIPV

[1] = Oral bioavailability in rat; assay type: ADME, organism-based; details: in vivo
Rattus norvegicus [2] = organism: Rattus norvegicus; details: Sprague-Dawley, Plasma, 1 mg/kg
[3] = Volume of distribution at steady state in rat; assay type: ADME, organism-based; details: in vivo, read-out: Vdss
Rattus norvegicus [4] = test: Inhibition of DPP-4 in Sprague-Dawley rat plasma at 10 mg/kg, po administered as single dose measured at 24 hrs post dose; assay type: functional
How it was run: (§1)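 SD rats received a single oral dose of 1, 3 or 10 mg/kg. Plasma was sampled from 30 min up to 24 h after dosing, and plasma DPP-4 activity was measured as percent inhibition.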

[5] = Half life in human liver microsomes; assay type: ADME, Microsome
[6] = target: Voltage-gated inwardly rectifying potassium channel KCNH2 (Homo sapiens, UniProt Q12809); test: Inhibition of human ERG by patch clamp method
Voltage-gated inwardly rectifying potassium channel KCNH2, sequence (Q12809 whole entry): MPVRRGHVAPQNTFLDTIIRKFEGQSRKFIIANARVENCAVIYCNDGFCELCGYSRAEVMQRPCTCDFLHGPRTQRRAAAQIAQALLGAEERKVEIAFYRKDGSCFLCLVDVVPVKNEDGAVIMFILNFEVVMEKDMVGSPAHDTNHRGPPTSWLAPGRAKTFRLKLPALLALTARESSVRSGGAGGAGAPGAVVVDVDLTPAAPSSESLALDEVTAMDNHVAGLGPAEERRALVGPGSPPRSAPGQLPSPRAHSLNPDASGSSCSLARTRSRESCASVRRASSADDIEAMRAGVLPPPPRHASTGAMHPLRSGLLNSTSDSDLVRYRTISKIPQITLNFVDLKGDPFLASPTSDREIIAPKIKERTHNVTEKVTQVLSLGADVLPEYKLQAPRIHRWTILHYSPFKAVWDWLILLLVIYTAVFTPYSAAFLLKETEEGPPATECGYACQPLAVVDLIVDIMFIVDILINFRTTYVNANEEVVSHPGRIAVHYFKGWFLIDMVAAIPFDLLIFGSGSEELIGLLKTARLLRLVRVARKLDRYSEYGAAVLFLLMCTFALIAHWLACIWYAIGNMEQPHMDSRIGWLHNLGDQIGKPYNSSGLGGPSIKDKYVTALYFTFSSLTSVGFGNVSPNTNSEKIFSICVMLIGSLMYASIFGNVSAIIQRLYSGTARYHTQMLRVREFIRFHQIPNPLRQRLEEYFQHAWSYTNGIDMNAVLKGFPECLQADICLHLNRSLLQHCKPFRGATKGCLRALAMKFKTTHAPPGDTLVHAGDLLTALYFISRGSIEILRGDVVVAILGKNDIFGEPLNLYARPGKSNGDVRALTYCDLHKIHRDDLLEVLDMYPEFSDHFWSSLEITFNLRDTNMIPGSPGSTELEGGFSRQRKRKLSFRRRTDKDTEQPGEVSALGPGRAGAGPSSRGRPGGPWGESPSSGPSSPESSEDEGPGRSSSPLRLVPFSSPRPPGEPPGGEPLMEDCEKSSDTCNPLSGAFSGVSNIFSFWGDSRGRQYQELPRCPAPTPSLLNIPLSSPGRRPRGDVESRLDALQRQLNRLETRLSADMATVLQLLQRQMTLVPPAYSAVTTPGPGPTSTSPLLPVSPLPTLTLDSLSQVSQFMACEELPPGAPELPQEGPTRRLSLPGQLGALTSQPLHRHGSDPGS

Mus musculus [7] = test: Antidiabetic activity in po dosed C57BL/6J mouse assessed as reduction in glucose AUC administered 30 mins before glucose challenge measured up to 120 mins by oral glucose tolerance test; assay type: functional, organism-based
How it was run: (§2)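 Oral dosing in C57BL/6J mice at 0.1, 0.3 or 1.0 mg/kg in 0.5% methylcellulose vehicle, followed by a 2 g/kg glucose challenge 30 min post-dose. […] Percent inhibition was calculated from AUC normalized to non-glucose controls. Means ± SEM.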

Rattus norvegicus [8] = test: Inhibition of DPP-4 in Sprague-Dawley rat plasma at 3 mg/kg, po administered as single dose measured at 24 hrs post dose; assay type: functional; how it was run: as §1
[9] = Half life in rat; assay type: ADME, organism-based; details: in vivo
Mus musculus [10] = test: Antidiabetic activity in C57BL/6J mouse assessed as inhibition of blood glucose elevation at 1 mg/kg, po administered 30 mins before glucose challenge by oral glucose tolerance test; assay type: functional; how it was run: as §2
[11] = Clearance in rat; assay type: ADME, organism-based; details: in vivo
Rattus norvegicus [12] = test: Inhibition of DPP-4 in Sprague-Dawley rat plasma at 1 mg/kg, po administered as single dose measured at 24 hrs post dose; assay type: functional; how it was run: as §1

Cytochrome P450 2C9, sequence (P11712 whole entry): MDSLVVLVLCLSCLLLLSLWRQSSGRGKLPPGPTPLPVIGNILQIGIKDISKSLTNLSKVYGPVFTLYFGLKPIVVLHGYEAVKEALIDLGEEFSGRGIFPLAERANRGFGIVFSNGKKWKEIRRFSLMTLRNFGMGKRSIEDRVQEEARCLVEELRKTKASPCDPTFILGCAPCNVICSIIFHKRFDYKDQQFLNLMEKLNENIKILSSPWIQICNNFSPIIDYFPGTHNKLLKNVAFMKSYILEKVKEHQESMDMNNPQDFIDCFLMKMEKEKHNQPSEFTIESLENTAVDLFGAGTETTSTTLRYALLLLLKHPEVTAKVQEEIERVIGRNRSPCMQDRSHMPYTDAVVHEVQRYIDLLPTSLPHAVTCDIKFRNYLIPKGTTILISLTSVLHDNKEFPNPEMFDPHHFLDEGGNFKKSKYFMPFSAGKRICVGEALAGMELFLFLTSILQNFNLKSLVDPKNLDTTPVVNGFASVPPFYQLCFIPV
Cytochrome P450 2D6, sequence (P10635 whole entry): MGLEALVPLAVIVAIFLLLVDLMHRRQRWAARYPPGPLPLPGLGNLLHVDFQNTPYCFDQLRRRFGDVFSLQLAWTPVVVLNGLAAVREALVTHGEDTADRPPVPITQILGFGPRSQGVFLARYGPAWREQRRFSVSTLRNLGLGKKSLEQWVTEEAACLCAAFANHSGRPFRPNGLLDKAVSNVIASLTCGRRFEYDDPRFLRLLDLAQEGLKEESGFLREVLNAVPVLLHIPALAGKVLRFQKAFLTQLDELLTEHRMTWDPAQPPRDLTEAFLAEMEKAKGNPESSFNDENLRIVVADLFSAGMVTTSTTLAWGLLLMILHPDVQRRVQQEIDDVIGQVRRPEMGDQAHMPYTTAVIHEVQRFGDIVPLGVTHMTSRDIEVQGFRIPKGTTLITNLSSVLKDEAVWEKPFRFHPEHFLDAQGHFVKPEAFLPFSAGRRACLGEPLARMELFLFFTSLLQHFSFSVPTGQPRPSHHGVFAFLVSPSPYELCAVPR

inhibition (INH) (Cytochrome P450 2D6): Not Active
inhibition (INH) (Cytochrome P450 2C9): Not Active
inhibition (INH) (Cytochrome P450 1A2): Not Active
inhibition (INH) (Cytochrome P450 3A4): Not Active
inhibition (INH) (Cytochrome P450 2C19): Not Active
Structure (SMILES): N[C@@H](CC(=O)N1CCNC(=O)[C@H]1CO)Cc1cc(F)c(F)cc1F

IC50 (Cytochrome P450 3A4): 1.07 µM
Structure (SMILES): COc1ccc(CN2CCN(C(=O)C[C@H](N)Cc3cc(F)c(F)cc3F)CC2=O)cc1

bioavailability [1]: 74.8%
Vd [3]: 12 L/kg
INH (Cytochrome P450 2D6): > 50 µM
half-life [5]: > 1.5 h
INH (Cytochrome P450 2C9): > 50 µM
INH (Cytochrome P450 1A2): > 50 µM
INH (Cytochrome P450 3A4): > 50 µM
half-life [9]: 6.1 h
INH (Cytochrome P450 2C19): > 50 µM
clearance [11]: 60.5 mL/min/kg
Structure (SMILES): CC(C)(C)OC[C@@H]1C(=O)NCCN1C(=O)C[C@H](N)Cc1cc(F)c(F)cc1F [EVOGLIPTIN]
inhibition (Rattus norvegicus [2]): Dose-dependent effect
inhibition in vivo at 10 mg/kg (Rattus norvegicus [4]): 87.2%
IC50 [6]: 79.6 µM
Activity (Mus musculus [7]): Dose-dependent effect
inhibition in vivo at 3 mg/kg (Rattus norvegicus [8]): 82.9%
inhibition in vivo at 1 mg/kg (Mus musculus [10]): 63%
inhibition in vivo at 1 mg/kg (Rattus norvegicus [12]): 72.5%
